Published values from different studies.
Protocols differ between the studies behind these lines.
Target: Platelet-derived growth factor receptor beta (PDGFRB, Homo sapiens, UniProt P09619)

SMILES | assay | endpoint | value
Cc1cc(Nc2cc3ncccc3c(N[C@@H]3C[C@H]4CC[C@@H](C3)N4CCC#N)n2)n[nH]1 | binding, competition with immobilised ligand | Kd | 0.068 µM
FC(F)(F)c1ccc(CNc2ccc(Cc3c[nH]c4ncc(Cl)cc34)cn2)cn1 | enzyme activity, inhibitor | IC50 | 0.008 µM
CCN1CCN(Cc2ccc(C(=O)Nc3ccc(C)c(Oc4ccc5c(c4)CC(=O)N5)c3)cc2C(F)(F)F)CC1 | enzyme activity, inhibitor | IC50 | > 10 µM
Cc1ccc(NC(=O)c2ccc(CN3CCS(=N)(=O)CC3)cc2)cc1Nc1nccc(-c2cccnc2)n1 | binding, competition with immobilised ligand | Kd | 0.019 µM
Cc1cnc(-c2ccc(-c3ccc(NC(=O)Nc4c(F)cc(F)cc4F)cc3F)c3c2C(=O)NC3)[nH]1 | binding, competition with immobilised ligand | Kd | 0.0004 µM
C=CC(=O)Nc1cccc(CN2C(=O)N(c3c(Cl)c(OC)cc(OC)c3Cl)Cc3cnc(NCCCCN(CC)CC)nc32)c1 | binding, competition with immobilised ligand | Kd | 0.48 µM
Cc1ccc(NC(=O)c2ccc(C)c(C(F)(F)F)c2)cc1C#Cc1nn(C2CCC(O)CC2)c2ncnc(N)c12 (centres unmarked) | enzyme activity, inhibitor, radiometric | IC50 | > 10 µM
COc1ccc2c(Oc3ccc4c(C(=O)Nc5ccccc5N)cccc4c3)ccnc2c1 | enzyme activity, inhibitor | IC50 | 0.093 µM
